Measurements published in ChEMBL document CHEMBL5385869, “Novel 4-aminoquinolines: Synthesis, inhibition of the Mycobacterium tuberculosis enoyl-acyl carrier protein reductase, antitubercular activity, SAR, and preclinical evaluation” (Eur J Med Chem, 2023).
Activity calls are given as the source filed them. The calls are words filed in the database; no cut-off is given here.

Key:
[1] = Chemical stability in 0.1 M NH4HCO3 solution at pH 9.1 assessed as reduction in parent compound at 1 to 10 uM measured after 24 hrs by HPLC-EM/MS analysis; type: physicochemical; details: dose 1-10 µM, read-out: Drug degradation
Outline: (§1)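 Compounds at 1–10 μM incubated 24 h at 37 °C in three media: pH 1.2 (0.1 M HCl), pH 7.4 (PBS) and pH 9.1 (0.1 M NH4HCO3). Remaining parent compound quantified afterward.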

[2] = Chemical stability in PBS at pH 7.4 assessed as parent compound remaining at 1 to 10 uM measured after 24 hrs by HPLC-EM/MS analysis; type: physicochemical; details: dose 1-10 µM, read-out: Stability; outline: as §1
[3] = Cytotoxicity against African green monkey Vero cells assessed as reduction in cell viability incubated for 72 hrs by MTT assay; type: toxicity, cell-based; details: chlorocebus sabaeus
Outline: (§2)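 Cells grown in DMEM with 10% FBS. HepG2 seeded at 4 × 10³ and Vero at 2 × 10³ cells/well, 24 h before dosing. Compounds at 1, 5 and 20 μM in 1% DMSO for 72 h at 37 °C, 5% CO2. MTT readout: 5 mg/mL reagent for 4 h, absorbance at 595 nm. Neutral red readout: 25 μg/mL dye for 3 h, then acid-ethanol desorb. Viability is expressed relative to 1% DMSO controls.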

[4] = Cytotoxicity against human HepG2 cells assessed as reduction in cell viability incubated for 72 hrs by neutral red uptake assay; type: toxicity, cell-based; outline: as §2
[5] = target: T1, Enoyl-[acyl-carrier-protein] reductase [NADH] (Mycobacterium tuberculosis) (UniProt P9WGR1); assay: Time dependent inhibition of Mycobacterium tuberculosis InhA
T1 sequence (whole entry): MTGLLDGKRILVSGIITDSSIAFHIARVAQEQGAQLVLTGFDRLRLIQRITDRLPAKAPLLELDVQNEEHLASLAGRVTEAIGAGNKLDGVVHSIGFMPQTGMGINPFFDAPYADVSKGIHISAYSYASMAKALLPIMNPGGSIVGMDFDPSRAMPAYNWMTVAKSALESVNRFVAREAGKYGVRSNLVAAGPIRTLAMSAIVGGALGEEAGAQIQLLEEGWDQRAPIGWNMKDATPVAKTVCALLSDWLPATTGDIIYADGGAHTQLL

[6] = target: T2, Enoyl-[acyl-carrier-protein] reductase [NADH] (Mycobacterium tuberculosis, UniProt P9WGR1); assay: Noncompetitive inhibition of Mycobacterium tuberculosis InhA using DD-CoA as substrate assessed as inhibition constant for enzyme-inhibitor binary complex in presence of varying concentrations of NADH by double reciprocal plot analysis
T2 sequence (P9WGR1 whole entry): T1 sequence (whole entry)

[7] = Chemical stability in 0.1 M HCl solution at pH 1.2 assessed as parent compound remaining at 1 to 10 uM measured after 24 hrs by HPLC-EM/MS analysis; type: physicochemical; details: dose 1-10 µM, read-out: Stability; outline: as §1
Klebsiella pneumoniae = assay: Antibacterial activity against multidrug-resistant Klebsiella pneumoniae clinical isolates assessed as inhibition of bacterial growth at 20 uM by broth microdilution method; type: functional, organism-based
Outline: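 Broth microdilution in triplicate against a small bacterial panel, with compounds tested at 20 μM for growth inhibition.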

[8] = Cytotoxicity against African green monkey Vero cells assessed as reduction in cell viability incubated for 72 hrs by neutral red uptake assay; type: toxicity, cell-based; details: chlorocebus sabaeus; outline: as §2
[9] = Selectivity index, ratio of CC50 for human HepG2 cells by neutral red uptake assay to MIC for pan-sensitive Mycobacterium tuberculosis H37Rv ATCC 27294; type: toxicity; details: read-out: Selectivity Index
[10] = Selectivity index, ratio of CC50 for African green monkey Vero cells by MTT assay to MIC for pan-sensitive Mycobacterium tuberculosis H37Rv ATCC 27294; type: toxicity, cell-based; details: read-out: Selectivity Index
[11] = target: T1, Enoyl-[acyl-carrier-protein] reductase [NADH] (Mycobacterium tuberculosis); assay: Binding affinity to Mycobacterium tuberculosis InhA assessed as gibbs free energy change at 250 uM in presence of NADH by fluorescence spectroscopy
Outline: (§3)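 Titration of pre-formed MtInhA:NADH complex (2 mL of 3 μM enzyme with 20 μM NADH), adding microliter aliquots of 250 μM ligand stock with dilution kept ≤1%. Intrinsic fluorescence read at 295 nm excitation, 310–500 nm emission. Temperatures 15, 20, 25 and 30 °C. KD is fitted to a hyperbolic isotherm. ΔH°, ΔS° and ΔG° come from van't Hoff analysis of KD across temperatures.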

[12] = target: T1, Enoyl-[acyl-carrier-protein] reductase [NADH] (Mycobacterium tuberculosis); assay: Binding affinity to Mycobacterium tuberculosis InhA assessed as change in enthalpy at 250 uM in presence of NADH by fluorescence spectroscopy
[13] = Cytotoxicity against human HepG2 cells assessed as reduction in cell viability incubated for 72 hrs by MTT assay; type: toxicity, cell-based; outline: as §2
[14] = target: T1, Enoyl-[acyl-carrier-protein] reductase [NADH] (Mycobacterium tuberculosis); assay: Binding affinity to Mycobacterium tuberculosis InhA assessed as change in entropy at 250 uM in presence of NADH by fluorescence spectroscopy
[15] = tested on: Mycobacterium tuberculosis; assay: Bacteriostatic activity in Mycobacterium tuberculosis H37Rv ATCC 27294 infected in CF-1 mouse assessed as reduction in bacterial growth in lungs at 300 to 450 uM/kg, po administered daily for 14 days starting from 7 days post infection; type: functional, organism-based; details: dose 300-450 µM/Kg, time 14.0 day
Outline: (§4)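 Mice treated by gavage from 7 days post-infection for 14 days, daily, at 300 or 450 μM/kg. Lungs and spleen homogenized in saline and plated for CFU. Comparisons are against vehicle and early-control groups.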

[16] = Toxicity in mouse at 300 mg/kg administered as single dose and measured for 14 days; type: organism-based; details: in vivo, 336 h, time 14 day
Outline: (§5)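 Acute oral toxicity study. At day 14 the animals were euthanized, and kidneys, liver and spleen were weighed and inspected macroscopically.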

[17] = Toxicity in CF-1 mouse assessed as reduction in body weight at 300 uM/kg, po administered daily for 14 days; type: organism-based; details: in vivo, 336 h, time 14 day
Outline: (§6)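 Mice were infected with M. tuberculosis H37Rv. From 7 days after infection, test and reference drugs were given daily by oral gavage for 14 days, with a vehicle-only group. Body weight was followed over the course of the experiment.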

[18] = target: T2, Enoyl-[acyl-carrier-protein] reductase [NADH]; assay: Binding affinity to Mycobacterium tuberculosis InhA assessed as dissociation constant at 250 uM at 20 degreeC in presence of NADH by fluorescence spectroscopy; outline: as §3
[19] = Toxicity in mouse assessed as effect on body weight at 300 mg/kg administered as single dose and measured for 14 days; type: organism-based; details: in vivo, 336 h, time 14 day; outline: as §5
[20] = Toxicity in CF-1 mouse assessed as reduction in body weight at 300 to 450 uM/kg, po administered daily for 14 days; type: organism-based; details: in vivo, 336 h, dose 300-450 µM/Kg, time 14 day; outline: as §6
[21] = Toxicity in mouse assessed as effect on lung weight at 300 mg/kg administered as single dose and measured for 14 days; type: organism-based; details: in vivo, 336 h, time 14 day
[22] = target: T2, Enoyl-[acyl-carrier-protein] reductase [NADH]; assay: Binding affinity to Mycobacterium tuberculosis InhA assessed as dissociation constant at 250 uM at 15 degreeC in presence of NADH by fluorescence spectroscopy; outline: as §3
[23] = Toxicity in CF-1 mouse assessed as reduction in body weight at 150 uM/kg, po administered daily for 14 days; type: organism-based; details: in vivo, 336 h, time 14 day; outline: as §6
[24] = target: T2, Enoyl-[acyl-carrier-protein] reductase [NADH]; assay: Binding affinity to Mycobacterium tuberculosis InhA assessed as dissociation constant at 250 uM at 30 degreeC in presence of NADH by fluorescence spectroscopy; outline: as §3
[25] = tested on: Mycobacterium tuberculosis; assay: Antibacterial activity against Mycobacterium tuberculosis H37Rv ATCC 27294 infected in CF-1 mouse assessed as reversal of bacterial growth in spleen at 300 to 450 uM/kg, po administered daily for 14 days starting from 7 days post infection; type: functional, organism-based; details: dose 300-450 µM/Kg, time 14.0 day; outline: as §4

Row | SMILES | degraded at 24 h, up to 10 µM [1] | remaining at 24 h, up to 10 µM [2] | CC50 at 72 h [3] | CC50 at 72 h [4] | TDI [5] | Ki [6] | remaining at 24 h, up to 10 µM [7] | Activity (Klebsiella pneumoniae) | CC50 at 72 h [8] | selectivity ratio [9] | selectivity ratio [10] | deltaG [11] | deltaH [12] | CC50 at 72 h [13] | deltaS [14] | other results
1 | Cc1cc(Nc2ccc(N3CCCCC3)cc2)c2cc(Cl)ccc2n1 | > 75% | 100% | 19.2 µM | 16.4 µM | inactive | 0.43 µM | 98.6% | inactive | 11.7 µM | 18.2 | 21.3 | -8.3 kcal/mol | -23.2 kcal/mol | > 20 µM | -49.8 cal/mol/K | –
2 | Cc1cc(Nc2ccc(N3CCCCC3)cc2)c2cc(Br)ccc2n1 | ~50% | 100% | > 20 µM | 18.3 µM | inactive | 0.14 µM | 94.6% | inactive | 12.2 µM | 45.7 | > 50 | -8.3 kcal/mol | -18.3 kcal/mol | > 20 µM | -33.4 cal/mol/K | Activity [15]: Active; Activity [16]: Non-Toxic; Activity [17]: Non-Toxic; Kd [18]: 0.47 µM; Activity [19]: Non-Toxic; Activity [20]: Non-Toxic; Activity [21]: Non-Toxic; Kd [22]: 0.28 µM; Activity [23]: Non-Toxic; Kd [24]: 1.34 µM; Activity [25]: inactive
